34 compounds from PubChem BioAssay AID743061 (The Scripps Research Institute Molecular Screening Center, 2013) can be followed below.

Structures are written as SMILES.

Broadly, the inhibition is the drop in the measured response relative to a control, in per cent.

The assay deals with Methionine--tRNA ligase, mitochondrial (Homo sapiens) (UniProt Q96GW9). Nature of the assay: human mtMetRS tRNA charging inhibition – biochemical, radioactivity, round 1, selectivity assay for T. brucei MetRS inhibitor project, late-stage follow-up (AID 743061).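 Further: 0% = DMSO with full reaction and 100% = DMSO wells lacking tRNA.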 The conditions noted are these: recombinant human mtMetRS, [3H]Met tRNA charging, at 1 µM, stronger effect = higher value. In outline: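 Material – recombinant human mitochondrial methionyl-tRNA synthetase (MetRS) · Input – 13 nM enzyme · Also added – 240 nM [3H]methionine with bulk E. coli tRNA acceptor · Compound dosing – 10 and 1 µM · Schedule – 15 min preincubation, 1 h reaction, room temperature · Detection – scintillation counts of TCA-precipitated charged tRNA on filters · Benchmarks – high DMSO, low without tRNA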
On to `O=C1[C@@H]2Cc3c([nH]c4ccccc34)C(c3cccc([N+](=O)[O-])c3)N2C(=O)CN1CCCO` (some centres undefined), for which the inhibition is -17.4%. For the compound `CC(=O)N(CCc1ccccc1)C1CC(=O)N(c2ccc(Cl)cc2)C1=O` (centres undefined), the inhibition is -19.9%.

Regarding `O=C(CC=NOCc1ccc([N+](=O)[O-])cc1)Nc1ccc(Cl)cc1`, the inhibition is -13%.

`CCCCCCCCCC1NC(C(=O)O)Cc2c1[nH]c1ccccc21` (centres undefined): the inhibition is -2.41%. For `CCN(CC)C(=O)C(=O)c1cn(CC(=O)Nc2ccccc2OC)c2ccccc12`, the inhibition was -10.6%.

For `O=C(NCCc1nc2ccccc2[nH]1)c1c(F)cccc1F`, the inhibition is 0.56%. The same measure for `CC(=O)c1cn(CC(=O)Nc2cccc(C(F)(F)F)c2)c2ccccc12`: -20.4%; for `O=C1CC(SCc2nc3ccccc3[nH]2)C(=O)N1c1cccc(Cl)c1` (centres undefined): -4.5%.

Regarding `O=C(CCC(=O)Nc1cccc([N+](=O)[O-])c1)NN=Cc1cccs1`, the inhibition was -28.9%. The same measure for `O=C(NCCc1nc2ccccc2[nH]1)c1ccc(Cl)cc1Cl`: 16.4%.

`O=C(Cn1cc(C(=O)C(=O)N2CCCC2)c2ccccc21)Nc1ccccc1`: the inhibition was -7.71%. In the case of `O=C(Cn1cc(C(=O)c2ccccc2)c2ccccc21)Nc1cccc(C(F)(F)F)c1` it was -2.29%; in that of `COc1ccc(CNC(=O)CSc2nnc3c(n2)[nH]c2ccc(F)cc23)cc1`, -29.7%; in that of `O=C1CC(N(CCc2ccccc2)C(=S)Nc2ccccc2)C(=O)N1c1ccc(Br)cc1` (centres undefined), -25.5%. In the case of `COc1cccc(NC(=O)C2CC(=O)n3c(nc4ccccc43)N2)c1` (centres undefined) it was 1.46%; in that of `CCO[C@@H]1OC(C(=O)NCc2nc3ccccc3[nH]2)=C[C@H](c2ccc(Br)cc2)[C@H]1CCCO`, -4.89%.

Turning to `CC(=O)N(CCc1ccccc1)C1CC(=O)N(c2ccc(Br)cc2)C1=O` (centres undefined), the inhibition was -17.2%. With `O=C(NCc1nc2ccccc2[nH]1)C1=C[C@@H](c2ccc(Br)cc2)C[C@@H](OCc2ccc(CO)cc2)O1`, the inhibition is -11.6%. In the case of `O=C(N/C(=C\c1cccnc1)c1nc2ccccc2[nH]1)c1cccc(Br)c1` it was -19.7%; in that of `COc1ccccc1NC(=O)CSc1nnc2c(n1)[nH]c1ccc(C)cc12`, -3.56%; in that of `Cc1[nH]c2ccc(Br)cc2c(=O)c1CN1CCCCCC1`, -31.2%. In the case of `COc1ccccc1NC(=O)Cn1cc(C(=O)C(=O)N2CCOCC2)c2ccccc21` it was -9.04%; in that of `CCN(CC)C(=O)C(=O)c1cn(CC(=O)Nc2cccc(OC)c2)c2ccccc12`, 10.6%; in that of `COc1cccc(NC(=O)CSc2nnc3c(n2)[nH]c2ccc(C)cc23)c1`, 49.7%. In the case of `CC(=O)c1c[nH]c(C(=O)NCc2cccc(C(F)(F)F)c2)c1` it was -7.99%; in that of `Cc1ccc(CNC(=O)CSc2nnc3c(n2)[nH]c2ccc(C)cc23)cc1`, 1.77%; in that of `O=C(CC(=O)Nc1cccc(Cl)c1)NN=Cc1ccccc1`, -18.3%. For the compound `COc1ccc(OCC(O)CNC(=O)Nc2ccc(Cl)cc2)cc1` (centres undefined), the inhibition was -6.26%. Turning to `O=C(NNC(=O)c1ccc(-n2cncn2)c([N+](=O)[O-])c1)c1ccc(Cl)cc1`, the inhibition is -30.3%. As to `CC(C)(C)[C@H]1C=C(C(=O)NCc2nc3ccccc3[nH]2)O[C@@H](OCc2ccc(CO)cc2)C1`, the inhibition was -20.5%.

In the case of `O=C(NCc1nc2ccccc2[nH]1)C1=C[C@@H](c2ccc(Br)cc2)C[C@@H](OCCCCO)O1`, the inhibition was -9.46%. In the case of `O=C(NCc1nc2ccccc2[nH]1)C1=C[C@@H](c2csc3ccccc23)C[C@@H](OCCCCO)O1`, the inhibition is -15%.

Turning to `CCN(CC)C(=O)C(=O)c1cn(CC(=O)N2CCCc3ccccc32)c2ccccc12`, the inhibition is -14.3%.

Turning to `Oc1c(Cl)cc(Cl)cc1CNc1nc2ccccc2[nH]1`, the inhibition is -0.2%.
